ChEMBL document CHEMBL1795316, “Synthesis and biological evaluation of α-ketoamides as inhibitors of the Dengue virus protease with antiviral activity in cell-culture” (Bioorg Med Chem, 2011)
The source made the active and inactive calls. The rule behind the calls is not given here.

Key:
Dengue virus = assay: Inhibition of Dengue virus NS2B-NS3 serine protease expressed in Escherichia coli BL 21 (DE3) at 50 uM preincubated for 15 mins before substrate addition measured after 15 mins by fluorimetric analysis
Summary of the method: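 Recombinant NS2B hydrophilic cofactor linked through a glycine linker to NS3pro, His-purified on Ni2+ resin. Enzyme preincubated 15 min with inhibitor at 50 μM. Internally quenched substrate added to 50 μM final. Fluorescence read at ex 320/em 405 nm for 15 min, with initial slope per second as activity. Triplicate runs averaged.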

[1] = biological target: Prothrombin (Homo sapiens) (UniProt P00734); assay: Inhibition of thrombin at 25 uM preincubated for 15 mins before Boc-Val-Pro-Arg-AMC substrate addition measured after 10 mins by microtiter fluorescence plate reader analysis
[2] = biological target: Genome polyprotein (West Nile virus) (UniProt P06935); assay: Inhibition of West Nile virus NS2B-NS3 serine protease at 50 uM preincubated for 15 mins before substrate addition measured after 15 mins by fluorimetric analysis
Summary of the method: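 WNV NS2B-NS3 protease at 150 nM final, preincubated 15 min with inhibitor at 50 μM. Abz-GLKRGG-3-(NO2)Y internally quenched substrate added to 50 μM final. Continuous fluorescence read for 15 min, with initial slope per second as activity.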

dengue virus type 2 [3] = assay: Antiviral activity against Dengue virus 2 infected in human Huh-7 cells assessed as reduction of viral titers at non-cytotoxic concentration after 24 hrs by reporter gene assay relative to control; assay type: functional
Summary of the method: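 Huh-7 cells were infected with wild-type DenV-2 at an MOI of 1 TCID50 per cell. Compounds were added to the supernatants 4 h post-infection, with 1% final DMSO as the diluent control. Infectious titers were determined 24 h post-infection by limiting-dilution assay, with three independent experiments. Cytotoxicity was measured in Huh-7-Fluc cells after 48 h at 37 °C by luciferase read-out and visual inspection.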

Huh-7 = assay: Cytotoxicity against human HuH7 cells assessed as reduction of cell viability at up to 100 uM after 48 hrs by luciferase assay; assay type: cell-based; conditions: huh-7, 48 h
Summary of the method: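 Huh-7-Fluc cells exposed to compounds up to 100 μM for 48 h at 37 °C, 5% CO2. Cells then lysed and luciferase activity read as a surrogate of viability, alongside visual inspection of cells.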

dengue virus type 2 [4] = assay: Antiviral activity against Dengue virus 2 infected in human Huh-7 cells assessed as inhibition of viral replication at 1 to 25 uM treated 4 hrs after infection measured after 24 hrs by reporter gene assay; assay type: functional, organism-based

Chain of Genome polyprotein (West Nile virus) (P06935 whole entry): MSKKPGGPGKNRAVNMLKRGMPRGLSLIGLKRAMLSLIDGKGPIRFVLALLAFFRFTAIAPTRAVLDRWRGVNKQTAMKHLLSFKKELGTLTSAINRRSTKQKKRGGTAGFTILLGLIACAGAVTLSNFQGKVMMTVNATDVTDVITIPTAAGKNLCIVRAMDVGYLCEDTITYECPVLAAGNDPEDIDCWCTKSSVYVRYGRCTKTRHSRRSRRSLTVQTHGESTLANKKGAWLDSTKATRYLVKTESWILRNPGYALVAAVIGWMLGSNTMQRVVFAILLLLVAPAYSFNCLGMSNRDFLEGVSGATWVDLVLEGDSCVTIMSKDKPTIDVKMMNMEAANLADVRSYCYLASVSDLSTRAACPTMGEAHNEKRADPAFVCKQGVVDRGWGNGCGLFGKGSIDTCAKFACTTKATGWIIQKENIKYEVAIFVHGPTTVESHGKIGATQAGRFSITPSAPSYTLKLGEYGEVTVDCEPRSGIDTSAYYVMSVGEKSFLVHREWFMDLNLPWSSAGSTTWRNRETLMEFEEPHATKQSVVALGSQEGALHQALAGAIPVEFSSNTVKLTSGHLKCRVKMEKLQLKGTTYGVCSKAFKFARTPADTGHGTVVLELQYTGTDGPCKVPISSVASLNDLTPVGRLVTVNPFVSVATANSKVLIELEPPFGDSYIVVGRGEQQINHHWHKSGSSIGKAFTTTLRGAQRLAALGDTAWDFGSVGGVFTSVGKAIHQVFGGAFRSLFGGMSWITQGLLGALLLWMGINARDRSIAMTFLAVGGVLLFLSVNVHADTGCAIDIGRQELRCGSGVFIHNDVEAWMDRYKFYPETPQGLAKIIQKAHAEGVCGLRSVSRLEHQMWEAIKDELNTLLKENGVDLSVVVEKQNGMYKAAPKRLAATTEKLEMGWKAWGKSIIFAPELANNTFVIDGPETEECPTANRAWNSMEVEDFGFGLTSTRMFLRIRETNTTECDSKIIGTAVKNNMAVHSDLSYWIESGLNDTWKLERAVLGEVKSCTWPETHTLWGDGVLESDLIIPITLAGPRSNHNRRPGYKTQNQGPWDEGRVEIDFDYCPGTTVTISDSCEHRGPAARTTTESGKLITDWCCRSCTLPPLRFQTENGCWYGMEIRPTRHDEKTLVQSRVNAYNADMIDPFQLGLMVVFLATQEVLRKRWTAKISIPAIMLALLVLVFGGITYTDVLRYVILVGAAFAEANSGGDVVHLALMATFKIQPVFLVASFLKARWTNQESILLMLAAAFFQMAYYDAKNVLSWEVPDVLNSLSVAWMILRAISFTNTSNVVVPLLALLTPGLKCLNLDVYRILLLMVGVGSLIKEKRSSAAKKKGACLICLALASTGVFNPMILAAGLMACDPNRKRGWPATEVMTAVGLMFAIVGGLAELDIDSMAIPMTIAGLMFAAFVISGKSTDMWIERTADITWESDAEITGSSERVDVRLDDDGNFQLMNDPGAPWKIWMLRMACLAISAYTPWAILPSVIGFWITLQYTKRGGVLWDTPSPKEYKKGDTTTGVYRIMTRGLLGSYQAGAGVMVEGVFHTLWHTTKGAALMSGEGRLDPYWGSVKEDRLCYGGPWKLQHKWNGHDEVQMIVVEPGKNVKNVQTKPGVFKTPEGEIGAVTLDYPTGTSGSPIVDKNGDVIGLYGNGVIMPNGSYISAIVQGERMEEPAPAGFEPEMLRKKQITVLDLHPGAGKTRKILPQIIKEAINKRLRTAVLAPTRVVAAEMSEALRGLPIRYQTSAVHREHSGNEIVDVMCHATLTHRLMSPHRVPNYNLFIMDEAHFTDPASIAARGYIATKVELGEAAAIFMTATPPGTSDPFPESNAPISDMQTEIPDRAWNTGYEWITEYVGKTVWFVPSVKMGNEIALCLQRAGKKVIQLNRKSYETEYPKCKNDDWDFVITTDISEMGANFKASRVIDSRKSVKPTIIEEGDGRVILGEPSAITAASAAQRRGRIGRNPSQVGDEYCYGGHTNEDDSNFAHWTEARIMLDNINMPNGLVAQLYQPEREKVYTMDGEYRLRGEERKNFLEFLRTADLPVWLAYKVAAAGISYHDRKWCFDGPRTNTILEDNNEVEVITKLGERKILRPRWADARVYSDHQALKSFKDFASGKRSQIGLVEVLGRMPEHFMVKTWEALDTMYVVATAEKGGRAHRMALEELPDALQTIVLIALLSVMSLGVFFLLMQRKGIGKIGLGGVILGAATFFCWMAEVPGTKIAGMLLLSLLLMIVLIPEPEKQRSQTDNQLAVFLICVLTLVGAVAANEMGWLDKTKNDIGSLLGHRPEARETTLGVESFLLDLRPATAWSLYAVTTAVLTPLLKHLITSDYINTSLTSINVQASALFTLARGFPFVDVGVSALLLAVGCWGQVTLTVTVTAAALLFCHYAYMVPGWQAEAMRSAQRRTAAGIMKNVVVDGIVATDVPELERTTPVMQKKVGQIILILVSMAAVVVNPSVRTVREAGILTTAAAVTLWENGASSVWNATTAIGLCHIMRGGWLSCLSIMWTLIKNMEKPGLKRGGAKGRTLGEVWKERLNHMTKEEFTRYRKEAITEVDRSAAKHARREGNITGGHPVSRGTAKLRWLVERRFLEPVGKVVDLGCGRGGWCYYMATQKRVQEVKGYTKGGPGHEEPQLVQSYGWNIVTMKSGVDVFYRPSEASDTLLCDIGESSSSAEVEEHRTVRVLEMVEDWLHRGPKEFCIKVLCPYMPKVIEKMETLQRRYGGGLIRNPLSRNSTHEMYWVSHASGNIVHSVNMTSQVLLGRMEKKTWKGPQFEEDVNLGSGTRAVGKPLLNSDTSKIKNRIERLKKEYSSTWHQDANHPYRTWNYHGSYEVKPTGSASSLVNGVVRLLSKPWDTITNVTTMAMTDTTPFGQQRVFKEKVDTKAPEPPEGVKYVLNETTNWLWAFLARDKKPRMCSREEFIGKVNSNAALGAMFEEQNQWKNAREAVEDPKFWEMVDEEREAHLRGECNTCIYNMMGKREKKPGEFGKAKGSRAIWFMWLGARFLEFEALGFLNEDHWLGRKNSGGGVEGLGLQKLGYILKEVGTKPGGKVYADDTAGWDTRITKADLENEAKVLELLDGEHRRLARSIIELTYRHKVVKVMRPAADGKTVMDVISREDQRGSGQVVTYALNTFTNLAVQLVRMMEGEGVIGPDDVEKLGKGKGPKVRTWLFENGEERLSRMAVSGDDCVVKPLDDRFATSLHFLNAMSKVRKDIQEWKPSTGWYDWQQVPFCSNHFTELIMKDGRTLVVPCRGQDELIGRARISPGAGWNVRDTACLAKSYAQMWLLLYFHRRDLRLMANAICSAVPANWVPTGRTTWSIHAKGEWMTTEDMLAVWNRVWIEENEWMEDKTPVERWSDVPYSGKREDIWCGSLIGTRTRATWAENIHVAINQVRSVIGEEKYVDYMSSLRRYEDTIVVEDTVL

SMILES | inhibition (Dengue virus) | further results
CNC(=O)/C=C/c1ccccc1 | 15.2% | –
O=C(/C=C/c1ccccc1)C(=O)NCc1ccncc1 | 29.9% | –
O=C(/C=C/c1ccccc1)C(=O)NCCO | 26.1% | –
CC(C)(C)NC(=O)C(=O)C1CC1c1ccccc1 (stereo unspecified) | 7.4% | –
CC(C)c1ccc(/C=C/C(=O)C(=O)NC(C)(C)C)cc1 | 25.5% | –
CC(C)(C)NC(=O)C(=O)/C=C/c1ccc(Cl)cc1 | 15.9% | inhibition [1]: 6.7%; inhibition [2]: 6.3%
Cn1cc(/C=C/C(=O)C(=O)NC(C)(C)C)c2ccccc21 | 31.3% | –
COc1ccc(/C=C/C(=O)C(=O)NC(C)(C)C)c(OC)c1OC | 27.8% | –
CC(=O)Nc1ccc(/C=C/C(=O)C(=O)NC(C)(C)C)cc1 | 32.9% | –
O=C(/C=C/c1ccccc1)C(=O)NCc1ccccn1 | 29.4% | –
CC(C)(C)NC(=O)C(=O)/C=C/c1ccc2ccccc2c1 | 8.9% | –
CC(C)(C)NC(=O)C(=O)/C=C/c1c[nH]c2ccccc12 | 39.1% | fold change (FC) (dengue virus type 2 [3]): 1000; inhibition [1]: 16.9%; Activity (Huh-7): Non-toxic; inhibition [2]: 40.6%; Activity (dengue virus type 2 [4]): Active
O=C(/C=C/c1ccccc1)C(=O)NCC1CCCO1 (stereo unspecified) | 28.9% | –
O=C(/C=C/c1ccccc1)C(=O)NCc1ccccc1 | 14.6% | –
CC(C)(C)NC(=O)C(O)/C=C/c1ccccc1 (stereo unspecified) | 8.2% | –
CCCCCNC(=O)C(=O)/C=C/c1ccccc1 | 25.9% | –
CC(C)(C)NC(=O)C(=O)/C=C/c1cccnc1 | 23.3% | –
C/C(=C\c1ccccc1)C(=O)C(=O)NC(C)(C)C | 25.6% | inhibition [1]: 5.7%; inhibition [2]: 0%

SMILES | inhibition (Dengue virus) | further results
CC(C)(C)NC(=O)C(=O)/C=C/c1ccncc1 | 18.4% | –
CCC/C=C/C(=O)C(=O)NC(C)(C)C | 4.4% | –
O=C(/C=C/c1ccccc1)C(=O)NC1CCCCC1 | 14.5% | –
CC(C)NC(=O)C(=O)/C=C/c1ccccc1 | 23.8% | –
COC(=O)[C@H](CO)NC(=O)C(=O)/C=C/c1ccccc1 | 35.1% | inhibition [1]: 12.6%; inhibition [2]: 27.5%
CC(C)(C)NC(=O)C(=O)Cc1ccccc1 | 20.4% | –
CC(C)(C)NC(=O)C(=O)/C=C/c1cccc([N+](=O)[O-])c1 | 9.6% | –
O=C(/C=C/c1ccccc1)C(=O)N1CCOCC1 | 30.8% | –
CN(C)C(=O)C(=O)/C=C/c1ccccc1 | 29% | –
CNC(=O)C(=O)/C=C/c1ccccc1 | 26.9% | –
CC(C)(C)NC(=O)C(=O)c1ccccc1 | 6.9% | –
CC(=O)n1cc(/C=C/C(=O)C(=O)NC(C)(C)C)c2ccccc21 | 29.8% | –
CC(C)(C)NC(=O)C(=O)/C=C/c1cccc(F)c1 | 16.8% | –
CC(C)(C)NC(=O)C1(/C=C/c2ccccc2)CO1 (stereo unspecified) | 12.6% | inhibition [1]: 12.1%; inhibition [2]: 20.3%
CC(C)(C)NC(=O)C(=O)/C=C/c1ccc(O)cc1 | 37.6% | inhibition [1]: 17.3%; inhibition [2]: 31.4%
CC(C)(C)NC(=O)C(=O)/C=C/c1ccc([N+](=O)[O-])cc1 | 12.7% | –
CC(C)(C)NC(=O)C(=O)/C=C/c1ccc(F)cc1 | 23.9% | –
O=C(/C=C/c1ccccc1)C(=O)NC1CC1 | 31.2% | inhibition [1]: 17.1%; inhibition [2]: 20%

Now from value to compound, other results behind:

inhibition (Dengue virus) | SMILES | further results
27.6% | CC(C)(C)NC(=O)C(=O)/C=C/c1cccs1 | –
35.8% | CC(=O)OCCNC(=O)C(=O)/C=C/c1ccccc1 | inhibition [1]: 16.3%; inhibition [2]: 29.8%
21.5% | CC(C)(C)NC(=O)C(=O)C1CCCCC1 | –
0% | CC(NC(=O)C(=O)/C=C/c1ccccc1)c1ccccc1 (stereo unspecified) | inhibition [1]: 5.1%; inhibition [2]: 12.2%
12.9% | CC(C)(C)NC(=O)C(=O)/C=C/c1ccccc1[N+](=O)[O-] | –
13.8% | CN(C)c1ccc(/C=C/C(=O)C(=O)NC(C)(C)C)cc1 | inhibition [1]: 28.9%; inhibition [2]: 33.9%
15.1% | CC(C)(C)NC(=O)C(=O)/C=C/c1ccc(Br)cc1 | –
27.7% | CC(C)(C)NC(=O)C(=O)/C=C/c1ccccn1 | –
13.5% | CC(C)(C)NC(=O)C(=O)/C=C/c1ccc(C#N)cc1 | –
36.1% | COc1ccc(/C=C/C(=O)C(=O)NC(C)(C)C)cc1OC | inhibition [1]: 22.5%; inhibition [2]: 31%; Activity (dengue virus type 2 [4]): Active
16.7% | COc1ccc(/C=C/C(=O)C(=O)NC(C)(C)C)cc1 | inhibition [1]: 14.2%; inhibition [2]: 27.3%
19.6% | C/C(=C\C(=O)C(=O)NC(C)(C)C)c1ccccc1 | –
23.3% | COc1ccccc1/C=C/C(=O)C(=O)NC(C)(C)C | –
0% | CC(C)(C)NC(=O)C(=O)CCc1ccccc1 | Activity (dengue virus type 2 [4]): inactive
40.6% | CC(C)(C)NC(=O)C(=O)/C=C/c1ccc(N)cc1 | inhibition [1]: 21.1%; inhibition [2]: 39.5%
26.3% | CC(C)(C)NC(=O)C(=O)/C=C/c1ccccc1 | inhibition [1]: 19.6%; inhibition [2]: 20%
17.8% | COc1cccc(/C=C/C(=O)C(=O)NC(C)(C)C)c1 | –
